Assay outcomes: PubChem BioAssay, several laboratories
ERb coact inh = blocks coactivator binding to human estrogen receptor beta; TR-FRET ER-beta LBD / SRC1-Cy5 peptide binding; receptor agonist-loaded with 1 µM estradiol; inhibition, % at 25.6 µM; AID 633; 1.3% of 86,000 active; Q92731;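 active = compounds whose percent inhibition of the receptor-coactivator binding signal exceeds about 50% in the single-dose screen, limit read from the data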
H69AR inhibit = blocks growth of human H69AR lung tumor cells | 6% of 85,000 active | AID 598 | H69AR lung tumor viability, ATP luminescence, 72 h; stronger effect = lower value | viability, % at 10 µM;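 active = viability at or below 40%; inactive = viability above 40%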;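 note: multidrug resistant small cell line overexpressing MRP-1 efflux transporter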
ERa SRC1 inh = ER-alpha (human) coactivator binding inhibition. inhibition, % at 25.6 µM. P03372. 1.7% of 86,000 active. TR-FRET ER-alpha LBD / SRC-1 peptide, estradiol-bound; in the data active = inhibition above about 50%
Target sequence (P03372 whole entry, looked up, the tested form may be a part): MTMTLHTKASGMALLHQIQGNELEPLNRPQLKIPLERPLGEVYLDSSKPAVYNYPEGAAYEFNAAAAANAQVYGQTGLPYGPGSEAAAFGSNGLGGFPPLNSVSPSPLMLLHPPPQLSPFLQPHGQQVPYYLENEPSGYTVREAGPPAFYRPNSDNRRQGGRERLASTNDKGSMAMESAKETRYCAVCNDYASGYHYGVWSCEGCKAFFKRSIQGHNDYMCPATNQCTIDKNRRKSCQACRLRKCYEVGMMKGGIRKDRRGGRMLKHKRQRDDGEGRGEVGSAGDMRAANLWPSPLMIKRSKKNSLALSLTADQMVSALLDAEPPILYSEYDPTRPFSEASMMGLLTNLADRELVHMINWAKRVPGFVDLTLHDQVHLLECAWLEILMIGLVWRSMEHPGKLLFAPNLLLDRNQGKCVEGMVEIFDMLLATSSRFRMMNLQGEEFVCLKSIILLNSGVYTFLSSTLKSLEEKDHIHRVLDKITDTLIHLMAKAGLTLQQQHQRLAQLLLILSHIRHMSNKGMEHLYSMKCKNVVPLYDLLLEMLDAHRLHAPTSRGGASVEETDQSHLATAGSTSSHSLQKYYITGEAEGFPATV
ERa coact pot = ER-alpha (human) coactivator binding potentiation. TR-FRET ERalpha-LBD/SRC-Cy5 coactivator binding, 2 h; 100 = basal binding, no effect. coactivator binding (% of control), % at 25.6 µM. P03372. AID 639. 1.3% of 86,000 active; in the data active = activity above about 200%;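 note: binding measured in presence of low estradiol as agonist stimulus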
HUVEC inhibit = inhibitors of human endothelial cell proliferation | HUVEC proliferation, CellTiter-Glo luminescence, 72 h; stronger effect = lower value | 1.1% of 86,000 active | AID 648 | viability, % at 10 µM (by protocol);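 active = viability at or below 30%; inactive = viability above 30%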
Lung fibro prol = blocks proliferation of human lung fibroblasts; LL 47 human lung fibroblast viability, ATP luminescence; stronger effect = lower value; 1.1% of 85,000 active; viability, % at 10 µM;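 active = viability at or below 50% in the single dose screen; inactive = viability above 50%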;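 note: compound exposure lasted 72 h before the ATP readout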
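Material: human LL 47 lung fibroblast cells; quantity: 1,150 cells/well; medium: IMEM plus 15% FBS; doses: 0.1% DMSO in all compound wells; timing: overnight attachment after seeding, then 72 h compound exposure at 37 °C; detection: CellTiter-Glo luminescence; measure: % viability of median cell-only signal; controls: cell-only wells, no compound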
A number is an active result; i = inactive; nt = not tested or not shown; [ ] = dose if it differs, or a comment. An excerpt weighted towards active compounds, which were near 9.2% of everything screened.

SMILES | ERb coact inh | H69AR inhibit | ERa SRC1 inh | ERa coact pot | HUVEC inhibit | Lung fibro prol
CCc1ccccc1NC(=O)c1cc2ncc(Br)cn2n1 | 54 | i | 60[fluorescence artefact?] | i | i | i
CCOC(=O)C1=C(Cc2ccc(F)cc2)C(=O)c2ccccc2C1=O | i | 0.8 | i | i | 6.5 | i
CS(=O)(=O)N(CC(=O)Nc1cc(Cl)ccc1Cl)c1ccccc1 | i | i | i | i | i | i
CCC1(C)CC(C(CC(=O)O)c2ccc(C)cc2)CCO1 (configuration not stated) | i | i | i | i | i | i
Cc1cc(N(C)C)c(C#N)c(NCc2ccccc2)n1 | i | i | i | i | i | i
O=C(CN1/C(=C(/O)c2ccccc2)C(=O)c2ccccc2S1(=O)=O)c1ccccc1 | i | 28 | i | i | i | i
N#Cc1c(N)nc(SCC(=O)NC2CCCCC2)c(C#N)c1-c1ccc(Cl)cc1 | 51[fluorescence artefact?] | 36 | 66[fluorescence artefact?] | i | i | i
Cn1c(-c2ccc3ccccc3n2)nc2cnccc21 | i | i | i | i | 29 | i
COc1ccc(CCN2C(=O)C3CC(C)=C(C)CC3C2=O)cc1OC (configuration not stated) | i | i | i | i | i | i
CS(=O)(=O)c1ccc(Sc2nc3ccccc3[nH]2)c([N+](=O)[O-])c1 | i | 1.1 | i | i | i | i
C#CCOC(=O)CCC(=O)Nc1cc(OC)nc(OC)n1 | i | i | i | i | i | i
CCOc1ccc2nc(NC(=O)CSc3nc4ccccc4c(=O)n3Cc3ccco3)sc2c1 | 52.9[fluorescence artefact?] | i | i | i | i | i
Cc1ccc(-n2c(CSc3nc(C)cc(C)n3)nnc2SCC(=O)N2CCCC2)cc1 | i | i | i | i | i | i
CCNC(=O)c1sc(-c2ccccc2)nc1C | i | i | i | i | i | i
O=C(CSc1n[nH]c(-c2cccs2)n1)N1CCCc2ccccc21 | i | i | i | i | i | i
CCOc1cc(N2CCOCC2)c(OCC)cc1NC(=O)CCC1CCCC1 | i | i | i | i | i | i
C=C(C)COc1ccc(-c2[nH]ncc2-c2ccc(OC)c(OC)c2)c(O)c1 | i | nt | i | i | i | 46
CCOC(=O)c1[nH]c(C)c(C(=O)NCc2ccc(Cl)cc2)c1C | i | i | i | i | i | i
COc1ccc(-c2cc(C(=O)O)c3c(C)nn(-c4ccccn4)c3n2)cc1 | i | i | i | i | i | i
O=C(CN1CCCc2ccccc21)NC(=O)NCc1ccco1 | i | i | i | i | i | i
CCOC(=O)c1ccc(-n2c(=S)sc3c(=O)[nH]c(C)nc32)cc1 | i | i | i | i | i | i
O=C(OCC#CCSc1nnc(-c2cccc3ccccc23)o1)c1ccco1 | i | 30 | i | i | i | i
COC(=O)c1ccc(NC(=O)COc2ccc(S(=O)(=O)N3CCCCC3)cc2)cc1 | i | i | i | i | i | i
CC(C)CNC(=O)c1coc(=O)c(Br)c1 | i | 0.8 | i | i | i | 26.7
CCOC(=O)c1nn(-c2ccc(Cl)cc2)c2nc(CC)c(C#N)c(=O)n12 | i | i | i | 202 | i | i
SMILES | ERb coact inh | H69AR inhibit | ERa SRC1 inh | ERa coact pot | HUVEC inhibit | Lung fibro prol
CC(C)c1ccc(-c2c(C#N)c(N)nc(SCC(=O)N3CCCCC3)c2C#N)cc1 | i | i | 50[fluorescence artefact?] | i | 28 | i
COc1ccccc1OCC(=O)Nc1cccc(-c2nc3ccccc3o2)c1 | i | i | i | i | i | i
O=S(=O)(c1ccc(Oc2ccc(-c3nnco3)cc2)nc1)N1CCC(Cc2ccccc2)CC1 | i | i | 75[fluorescence artefact?] | i | i | i
COc1ccccc1N1CCN(C(=O)c2ccc(Cl)c(S(=O)(=O)NCc3ccco3)c2)CC1 | i | 23 | i | i | i | i
O=C(Nc1ccc2oc(-c3ccccc3)nc2c1)c1cccnc1 | i | i | i | i | i | i
O=C(CCN1CCc2ccccc2C(c2ccccc2)C1)c1ccc2c(c1)OCCO2 (configuration not stated) | i | 1.6 | i | i | i | i
CCOC(=O)N1CCN(CC(=O)Nc2c(C(=O)OC)[nH]c3ccccc23)CC1 | i | i | i | i | i | i
O=C(Nc1ccccc1-c1nc2ccccc2s1)c1ccc(Br)o1 | i | 15 | i | i | i | i
CCn1c(O)c(C=Nc2ccccc2)n(-c2ccccc2)c1=S | i | i | i | i | i | i
COc1ccc(-c2csc(Nc3cccnc3)n2)cc1OC | i | i | i | i | i | i
CCOCCCNC(=O)c1c[nH]c2ccc(S(=O)(=O)Nc3cccc(OC)c3)cc2c1=O | i | i | 53 | i | i | i
CSc1nc(N2CCOCC2)c2c3c(sc2n1)CCC3 | 62[fluorescence artefact?] | i | i | i | i | i
COc1ccc(-c2nnc(SCC(=O)Nc3ncc(C)s3)n2-c2ccccc2)cc1OC | i | 16.7 | i | i | i | i
Oc1ccc(CN2CCc3ccccc3C2)c2cccnc12 | i | 38.2 | i | i | i | 13.2
CCc1[nH]nc2c1C(c1cccc(OC(=O)N3CCOCC3)c1)C(C#N)=C(N)O2 (configuration not stated) | i | i | i | 563 | i | i
Cc1ccc2cc(CN(CC3CCCO3)S(=O)(=O)c3c(C)ccc4nsnc34)c(=O)[nH]c2c1 (configuration not stated) | i | i | i | i | i | i
COc1ccc(CCN2C(=O)C3C4C=CC(C3C2=O)C2C(=O)N(CCc3ccc(OC)c(OC)c3)C(=O)C42)cc1OC (configuration not stated) | i | 40 | i | i | i | i
CCN(CC)c1ccc(-c2nn3c(-c4n[nH]c5c4CCC5)nnc3s2)cc1 | i | 22 | i | i | i | 45
Cc1nnc(SCC(=O)NCc2ccco2)[nH]c1=O | i | i | i | i | i | i
Cc1ccc2nc(N3CCN(Cc4nnnn4Cc4ccccc4)CC3)c(C#N)cc2c1 | i | i | i | 372.4[fluorescence artefact?] | i | i
CCOC(=O)C(C)Sc1nc(-c2ccc(OC)cc2)nc2c1c(=O)n(C)c(=O)n2C (configuration not stated) | i | i | i | i | i | i
Cc1nc2nc(SCC(=O)NCc3ccco3)nn2c(C)c1Cc1c(F)cccc1Cl | i | 35 | i | i | i | i
Cc1[nH]n(-c2ccc([N+](=O)[O-])cc2)c(=O)c1C=NCCN1CCN(C(=O)c2ccc(Br)cc2)CC1 | i | 39.5 | i | i | i | i
Nn1c(SCC(=O)N2CCN(S(=O)(=O)c3ccccc3)CC2)nnc1-c1cccs1 | i | i | i | i | i | i
COc1ccc2[nH]cc(C(=O)CN3CCN(C(=O)c4ccco4)CC3)c2c1 | i | i | i | i | 29 | i
CCN(CCCn1c(SCC#N)nc2ccccc2c1=O)c1ccccc1 | i | i | i | i | i | i
c1ccc(-c2nc(N3CCCCCC3)c3ccccc3n2)nc1 | i | 7.6 | i | i | i | 37
COCCn1c(SCC(=O)NCc2ccccc2)nnc1-c1ccco1 | i | i | i | i | i | i
CN1c2ccccc2-c2nc3ccccc3n2C1c1ccccn1 (configuration not stated) | i | i | i | i | i | i
